# The source made the active and inactive calls. The rule behind the calls is not given here.
# What was measured:
# [1] = target: T1, Lysophosphatidylserine lipase ABHD12 (Mus musculus) (UniProt Q99LR1); assay: Inhibition of JJH350 binding to ABHD12 in mouse brain membrane proteome at 2 uM after 20 mins by CuAAC based fluorescence scanning assay relative to control; type: cell membranes
# T1 sequence (whole entry): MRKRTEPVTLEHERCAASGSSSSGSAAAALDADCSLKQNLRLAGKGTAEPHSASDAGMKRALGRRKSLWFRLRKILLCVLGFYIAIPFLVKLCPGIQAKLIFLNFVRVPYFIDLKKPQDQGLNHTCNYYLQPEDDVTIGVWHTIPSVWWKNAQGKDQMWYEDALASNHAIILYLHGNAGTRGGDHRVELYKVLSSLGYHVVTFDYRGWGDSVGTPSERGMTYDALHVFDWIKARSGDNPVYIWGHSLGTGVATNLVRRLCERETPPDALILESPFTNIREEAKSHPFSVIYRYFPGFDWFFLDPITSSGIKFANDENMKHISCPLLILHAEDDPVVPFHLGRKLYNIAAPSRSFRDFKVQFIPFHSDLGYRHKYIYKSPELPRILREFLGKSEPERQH
# Procedure, shortened: (§1)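 Brain membrane fraction (1 mg/mL; DPBS homogenate, 16,000 x g pellet) treated with inhibitor for 20 min at room temperature. JJH350 (2 μM) added for 45 min at 37 °C, then CuAAC with rhodamine-PEG3-azide, CuSO4, TBTA and TCEP for 1 h at room temperature. Run on 10% SDS-PAGE and read by in-gel fluorescence. ABHD12 band normalized to control-treated sample (100%); IC50 from log dose-response fit.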
# [2] = target: T1, Lysophosphatidylserine lipase ABHD12 (Mus musculus); assay: Inhibition of JJH350 binding to ABHD12 in mouse brain membrane proteome at 10 uM after 20 mins by CuAAC based fluorescence scanning assay relative to control; type: cell membranes; procedure, shortened: as §1
# [3] = target: T2, Lysophosphatidylserine lipase ABHD12 (Mus musculus, UniProt Q99LR1); assay: Inhibition of JJH350 binding to ABHD12 in mouse brain membrane proteome incubated for 20 mins by CuAAC fluorescence dependent gel-based competitive ABPP assay; type: cell membranes; procedure, shortened: as §1
# T2 sequence (Q99LR1 whole entry): T1 sequence (whole entry)
# [4] = target: T2, Lysophosphatidylserine lipase ABHD12; assay: Inhibition of FP-Rh probe binding to ABHD12 in mouse brain membrane proteome incubated for 45 mins by CuAAC fluorescence dependent gel-based competitive ABPP assay; type: cell membranes
# Procedure, shortened: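 Mouse brain membrane proteome (1 mg/mL) preincubated with inhibitor for 45 min at 37 °C. Labelled with FP-Rh (1 μM) or JJH350 (2 μM) for 45 min at 37 °C. JJH350 samples were clicked to Rh-N3 (25 μM) by CuAAC for 60 min at room temperature. Read by 10% SDS-PAGE and in-gel fluorescence scanning. Band intensity taken relative to control (100%), and IC50 from log(inhibitor) vs normalized response.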
# [5] = target: T3, Lysophosphatidylserine lipase ABHD12 (Homo sapiens) (UniProt Q8N2K0); assay: Time dependent inhibition of FP-Rh binding to ABHD12 (unknown origin) expressed in HEK293T cell membranes by gel-based ABPP assay
# T3 sequence (whole entry): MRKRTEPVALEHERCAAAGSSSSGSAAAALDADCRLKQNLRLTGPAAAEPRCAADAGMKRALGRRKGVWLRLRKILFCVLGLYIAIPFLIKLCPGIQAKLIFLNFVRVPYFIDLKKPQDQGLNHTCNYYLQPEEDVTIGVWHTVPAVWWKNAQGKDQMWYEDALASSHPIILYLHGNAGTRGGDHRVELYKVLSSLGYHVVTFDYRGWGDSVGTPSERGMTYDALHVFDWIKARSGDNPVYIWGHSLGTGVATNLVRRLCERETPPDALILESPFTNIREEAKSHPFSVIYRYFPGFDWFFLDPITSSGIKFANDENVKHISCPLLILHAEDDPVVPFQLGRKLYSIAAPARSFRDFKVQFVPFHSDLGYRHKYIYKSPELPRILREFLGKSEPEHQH
# [6] = target: T3, Lysophosphatidylserine lipase ABHD12 (Homo sapiens); assay: Inhibition of ABHD12 (unknown origin) expressed in HEK293T cell membranes at 10 uM using 17:1 lyso-PS as substrate preincubated for 20 mins followed by substrate addition measured after 30 mins by LC-MS analysis
# Procedure, shortened: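 Membranes from HEK293T overexpressing ABHD12 (0.25 mg/mL) in DPBS preincubated with compound for 20 min at room temperature. 17:1 lyso-PS added (100 μM final) and incubated 30 min at 37 °C. Quenched with 2:1 CHCl3/MeOH containing 1 nmol 15:0 FFA internal standard. Organic phase analyzed by LC-MS on C18 with NH4OH-containing gradient.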
# Mus musculus = assay: In vivo inhibition of JJH350 binding to ABHD12 in mouse at 30 mg/kg, ip treated for 4 hrs by CuAAC based fluorescence scanning assay; type: functional, organism-based
# Procedure, shortened: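 Mice injected i.p. at 10 μL/g body weight with fresh suspension in EtOH/PEG40/DPBS 1:1:18. Anesthetized with isoflurane, killed by cervical dislocation, tissues harvested. Tissues dounce-homogenized in DPBS; membrane fraction from 16,000 x g spin. Labelled with JJH350, then CuAAC to rhodamine-azide, SDS-PAGE and fluorescence scanning.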
# [7] = target: T3, Lysophosphatidylserine lipase ABHD12 (Homo sapiens); assay: Inhibition of ABHD12 in PMA-differentiated human THP1 cells assessed as increase in TNF-alpha production at 1 uM treated simultaneously with IFN-gamma/LPS for 24 hrs and measured 6 to 24 hrs after stimulation
# Procedure, shortened: (§2)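 THP-1 cells grown in RPMI/10% FBS/0.05 mM 2-mercaptoethanol, plated 2.5×10^6 per well. Treated 24 h with 150 ng/mL PMA, washed, rested 24 h. Polarized to M1 with 20 ng/mL IFN-γ plus 10 pg/mL LPS for 24 h. Compound or DMSO (test 0.1–1 μM) present at every step. Media sampled 6 and 24 h after stimulation; cytokines by MSD V-Plex. Mean ± SEM, four biological experiments.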
# [8] = target: T3, Lysophosphatidylserine lipase ABHD12 (Homo sapiens); assay: Inhibition of ABHD12 in PMA-differentiated human THP1 cells assessed as increase in IL-1beta production at 1 uM treated simultaneously with IFN-gamma/LPS for 24 hrs and measured 6 to 24 hrs after stimulation; procedure, shortened: as §2
# [9] = target: T3, Lysophosphatidylserine lipase ABHD12 (Homo sapiens); assay: Inhibition of ABHD12 in PMA-differentiated human THP1 cells assessed as increase in CCL3 production at 1 uM treated simultaneously with IFN-gamma/LPS for 24 hrs and measured 6 to 24 hrs after stimulation; procedure, shortened: as §2
# [10] = target: T3, Lysophosphatidylserine lipase ABHD12 (Homo sapiens); assay: Inhibition of ABHD12 in PMA-differentiated human THP1 cells assessed as increase in CCL4 production at 1 uM treated simultaneously with IFN-gamma/LPS for 24 hrs and measured 6 to 24 hrs after stimulation; procedure, shortened: as §2
inhibition [1] [%],inhibition [2] [%],IC50 [3] [µM],Structure (SMILES),further results
0,4,,FC(F)(F)c1cnc(N2CCCC(NC(=S)Nc3cccnc3)C2)c(Cl)c1 (centres undefined),
,,0.025,FC(F)(F)Oc1ccc(Oc2ccnc(N3CCC(NC(=S)Nc4cccnc4)CC3)c2Cl)cc1,
,,> 5,COc1ccnc(N2CCC(NC(=S)Nc3cccnc3)CC2)c1,
,,0.026,Cc1c(Oc2ccc(OC(F)(F)F)cc2)ccnc1N1CCC(NC(=S)Nc2cccnc2)CC1,
54,90,,FC(F)(F)c1cnc(NCCCCCNC(=S)Nc2cccnc2)c(Cl)c1,
,,2.9,COc1ccc(Oc2ccnc(N3CCC(NC(=S)Nc4cccnc4)CC3)c2)cc1,
,,1.9,FC(F)(F)c1ccc(N2CCC(NC(=S)Nc3cccnc3)CC2)nc1,
,,0.18,N#Cc1c(Oc2ccc(OC(F)(F)F)cc2)ccnc1N1CCC(NC(=S)Nc2cccnc2)CC1,
,,,COc1ccc(N2CCN(C(=O)ON3C(=O)C4CN(Cc5ccc(Oc6ccccc6)cc5)CCN4C3=O)CC2)cc1 (centres undefined),IC50 [4]: > 10 µM
,,1.4,Fc1ccc(Oc2ccnc(N3CCC(NC(=S)Nc4cccnc4)CC3)c2)cc1,
,,0.096,FC(F)(F)Oc1ccccc1Oc1ccnc(N2CCC(NC(=S)Nc3cccnc3)CC2)c1Cl,
,,0.3,FC(F)(F)c1ccnc(N2CCC(NC(=S)Nc3cccnc3)CC2)c1Cl,
1,12,,FC(F)(F)c1cnc(N2CCC(NC(=S)Nc3cccnc3)C2)c(Cl)c1 (centres undefined),
66,96,,FC(F)(F)c1cnc(N2CCC(NC(=S)Nc3ccccc3)CC2)c(Cl)c1,
89,96,1.1,FC(F)(F)c1cnc(N2CCC(NC(=S)Nc3cccnc3)CC2)c(Cl)c1,TDI [5]: inactive
0,1,,COc1ccc(NC(=S)NC2CCN(c3ncc(C(F)(F)F)cc3Cl)CC2)cn1,
,,> 5,FC(F)(F)c1cccnc1N1CCC(NC(=S)Nc2cccnc2)CC1,
19,63,,FC(F)(F)c1cnc(N2C3CCC2CC(NC(=S)Nc2cccnc2)C3)c(Cl)c1 (centres undefined),
,,3.4,S=C(Nc1cccnc1)NC1CCN(c2cc(OC3CCCCC3)ccn2)CC1,
,,0.089,FC(F)(F)Oc1cccc(Oc2ccnc(N3CCC(NC(=S)Nc4cccnc4)CC3)c2Cl)c1,
,,0.033,FC(F)(F)Oc1ccc(Oc2ccnc(N3CCC(NC(=S)Nc4cccnc4)CC3)c2Cl)cc1Cl,
9,59,,FC(F)(F)c1cnc(N2CCCC(NC(=S)Nc3cccnc3)CC2)c(Cl)c1 (centres undefined),
,,> 50,Cc1cnc(N2CCN(NC(=S)Nc3cccnc3)CC2)c(Cl)c1,inhibition [6]: inactive

inhibition [1] [%],inhibition [2] [%],IC50 [3] [µM],Structure (SMILES),further results
,,,COc1ccc(N2CCN(C(=O)ON3C(=O)C4CN(C(=O)c5ccc(Oc6ccccc6)cc5)CCN4C3=O)CC2)cc1 (centres undefined),IC50 [4]: 0.32 µM; inhibition (Mus musculus): Active
,,1.4,FC(F)(F)c1cc(N2CCC(NC(=S)Nc3cccnc3)CC2)ncc1Cl,
,,90,FC(F)(F)Oc1ccc(Oc2ccnc(N3CCCC(NC(=S)Nc4cccnc4)C3)c2Cl)c(Cl)c1 (centres undefined),
,,0.63,FC(F)(F)c1cccc(N2CCC(NC(=S)Nc3cccnc3)CC2)n1,
,,0.54,FC(F)(F)c1cc(Cl)nc(N2CCC(NC(=S)Nc3cccnc3)CC2)c1,
0,0,,FC(F)(F)c1cnc(NCCCNC(=S)Nc2cccnc2)c(Cl)c1,
,,2.1,S=C(Nc1cccnc1)NC1CCN(c2cc(Cl)ccn2)CC1,
0,2,,FC(F)(F)c1cnc(N2CCC(NC(=S)Nc3cnc4ccccc4c3)CC2)c(Cl)c1,
,,0.64,FC(F)(F)c1ccnc(N2CCC(NC(=S)Nc3cccnc3)CC2)c1,
22,70,,FC(F)(F)c1cnc(NCCCCCCNC(=S)Nc2cccnc2)c(Cl)c1,
,,0.41,FC(F)(F)Oc1ccc(Oc2ccnc(N3CCC(NC(=S)Nc4cccnc4)CC3)c2)cc1,
,,2.8,S=C(Nc1cccnc1)NC1CCN(c2cc(OCc3ccccc3)ccn2)CC1,
12,35,,FC(F)(F)c1cnc(NCCCCNC(=S)Nc2cccnc2)c(Cl)c1,
,,> 100,FC(F)(F)Oc1ccc(Oc2ccnc(N3CCC[C@H](NC(=S)Nc4cccnc4)C3)c2Cl)c(Cl)c1,inhibition [7]: inactive; inhibition [8]: inactive; inhibition [9]: inactive; inhibition [10]: inactive
,,> 5,S=C(Nc1cccnc1)NC1CCN(c2ncccc2Cl)CC1,
,,1.9,S=C(Nc1cccnc1)NC1CCN(c2cc(Oc3ccccc3)ccn2)CC1,
,,2.8,FC(F)(F)Oc1ccc(Oc2ccnc(N3CCC(NC(=S)Nc4cccnc4)CC3)c2C(F)(F)F)cc1,
,,100,FC(F)(F)Oc1ccc(Oc2ccnc(N3CCC[C@@H](NC(=S)Nc4cccnc4)C3)c2Cl)c(Cl)c1,
,,3.1,Cc1cnc(N2CCC(NC(=S)Nc3cccnc3)CC2)c(Cl)c1,
,,4.7,S=C(Nc1cccnc1)NC1CCN(c2cc(OCC3CC3)ccn2)CC1,
31,61,,CN(C(=S)Nc1cccnc1)C1CCN(c2ncc(C(F)(F)F)cc2Cl)CC1,
1,29,,O=C(Nc1cccnc1)NC1CCN(c2ncc(C(F)(F)F)cc2Cl)CC1,
0,0,,FC(F)(F)c1cnc(N2CCC(NC(=S)N3CCCc4ccccc43)CC2)c(Cl)c1,

# Reference: ChEMBL document CHEMBL4400528, “Discovery and Optimization of Selective and in Vivo Active Inhibitors of the Lysophosphatidylserine Lipase α/β-Hydrolase Domain-Containing 12 (ABHD12)” (J Med Chem, 2019)
